# Compound activity deposited in PubChem by The Scripps Research Institute Molecular Screening Center.
# PRMT1 FP inh: PRMT1 methyltransferase inhibitors, primary screen, biochemical, fluorescence polarization; Protein arginine N-methyltransferase 1 (Homo sapiens), Q99873; recombinant PRMT1, activity-based probe fluorescence polarization; inhibition, % at 2.79 µM; actives 1.3% (n = 370,000);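 active = inhibition above about 21% made by adding two undisclosed values, limit read from the data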
# Target sequence (Q99873 whole entry, looked up): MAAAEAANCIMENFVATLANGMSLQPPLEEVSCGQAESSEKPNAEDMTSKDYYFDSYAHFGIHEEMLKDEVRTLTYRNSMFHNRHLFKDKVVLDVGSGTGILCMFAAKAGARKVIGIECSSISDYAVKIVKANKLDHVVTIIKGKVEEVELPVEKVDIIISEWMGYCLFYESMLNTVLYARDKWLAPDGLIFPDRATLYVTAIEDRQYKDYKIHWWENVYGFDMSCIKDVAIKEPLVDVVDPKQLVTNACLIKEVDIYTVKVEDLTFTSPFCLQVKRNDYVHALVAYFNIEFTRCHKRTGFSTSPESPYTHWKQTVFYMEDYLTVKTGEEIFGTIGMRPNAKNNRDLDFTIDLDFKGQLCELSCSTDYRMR
# TCR CD3 inh: inhibitors of human TCR-CD3 interaction, primary screen, biochemical, fluorescence, TAMRA-labeled TCR probe | actives 0.37% (n = 360,000) | inhibition, % at 9.4 µM | AID 651800, 2012; in the data active = inhibition above about 19%;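 note: recombinant mutant TCR 2C K166C tagged with TAMRA read by polarization; 0% = receptor in buffer alone and 100% = receptor with positive control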
# HTRA1 inh: HTRA1 serine protease inhibitors, primary screen, biochemical, fluorescence polarization, HTS. AID 504803, 2011. actives 0.5% (n = 340,000). Q92743. recombinant HTRA1, FP-rhodamine activity-based probe. inhibition, % at 5.96 µM; in the data active = inhibition above about 36%;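 note: 0% = enzyme with DMSO and 100% = wells lacking enzyme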
# SIAE primary: human SIAE inhibitors, primary screen, biochemical, fluorescence polarization, FP-Rh probe, 1536-well HTS | Sialate O-acetylesterase (Homo sapiens), Q9HAT2 | SIAE FP-Rh probe binding | inhibition, % at 9.66 µM | actives 0.69% (n = 370,000) | AID 1053197, 2014;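 active = inhibition above a cutoff: mean of compounds within the control limits plus 3 SD of those, cut at about 17% in these data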;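 note: 0% = plate median of compound wells and 100% = probe without SIAE protein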
# mABHD4 FP: ABHD4 inhibitors, primary screen, biochemical, fluorescence polarization, mouse | inhibition, % at 8.92 µM | actives 0.54% (n = 370,000) | (Lyso)-N-acylphosphatidylethanolamine lipase (Mus musculus), Q8VD66 | AID 720543, 2013 | purified mABHD4, FP-Rh probe fluorescence polarization;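 active = inhibition exceeding the mean over every tested compound plus 3 SD, cut at about 30% in these data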;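 note: 0% = plate median of compound wells and 100% = S159A mutant with DMSO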
#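 Assay system: wild-type mouse ABHD4 protein; compound: single nominal dose of 8.92 µM, 0.89% DMSO final; schedule: 45 min + 60 min at 25 °C; measured by: FP readout, ex 525 nm / em 598 nm; evaluation: % inhibition of FP-Rh probe binding versus controls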
# PAD4 FP inh: human PAD4 inhibitors, primary screen, biochemical, fluorescence polarization, 1536-well format; Protein-arginine deiminase type-4 (Homo sapiens), Q9UM07; recombinant PAD4, RCA probe fluorescence polarization; inhibition, % at 6.36 µM; actives 0.41% (n = 330,000);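 active = percent inhibition above a cutoff equal to the mean of all tested compounds plus 3 SD, cut at about 15% in these data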;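 note: 0% = PAD4 with RCA probe and DMSO and 100% = probe without PAD4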
# Active calls of the source: *; x = no result shown. Sampled rows, rich in hits. Any-hit rate of the full collection: about 2.9%.
SMILES,PRMT1 FP inh,TCR CD3 inh,HTRA1 inh,SIAE primary,mABHD4 FP,PAD4 FP inh
CCOc1c(Br)cc(CNc2ccc3c(c2)OCCO3)cc1OC,2,1,8,29*,2,-6
S=c1[nH]nc(-c2n[nH]c3c2CCC3)n1N=Cc1c[nH]c2ccccc12,22*,x,x,1,7,x
CCc1nc(C)ccc1OCC(=O)O,1,-6,10,-10,-12,3
COc1ccc(C2C(C(=O)Nc3ccc(F)cc3F)CCC(=O)N2c2ccc(OC)cc2)cc1 (stereo not given),-1,x,x,-1,-1,x
COC(=O)[C@]12C[C@H](CC(=O)NCCCN3CCCC3=O)C(=O)N(Cc3ccc(Cl)cc3Cl)C1=C[C@H](COCc1ccccc1)O[C@@H]2C,-2,x,x,0,-1,x
O=C1/C(=C/Nc2ccc3c(c2)OCO3)CCc2ccccc21,23*,4,8,5,20,0
O=C1CCCC2=C1C(c1ccc(O)c(O)c1)c1c(ccc3ncccc13)N2 (stereo not given),21*,16,x,1,23,-9
O=C(/C=C/c1ccco1)Nc1nc(-c2ccccn2)cs1,23*,0,11,0,1,-5
CC(C)C[C@@H]1COc2cc(N3CCCC3)ccc2S(=O)(=O)N1,2,-5,x,2,7,x
O=c1[nH]c2ccccc2c(O)c1O,75*,12,7,4,-2,-21
O=C(Nc1ccc(Cl)c(Cl)c1)C1CCCN1S(=O)(=O)c1cccc2cccnc12 (stereo not given),-3,x,x,8,-18,x
O=c1[nH][nH]c2c(N=Cc3ccccc3O)ccc(F)c12,x,x,47*,x,x,x
COc1cc(C=Nn2c(-c3ccc(F)cc3)n[nH]c2=S)ccc1OCc1ccccc1,5,x,x,0,8,x
CC1(C)Cc2c(c(N3CCCC3)[nH]c(=S)c2C#N)CO1,x,x,x,x,x,1
CCCN1C(=O)c2n[nH]c(C)c2C1c1ccc2c(c1)OCO2 (stereo not given),1,-5,x,2,-1,x
Cc1cccc(CS(=O)(=O)c2ncc(Cl)c(C(=O)NCc3ccccc3)n2)c1,24*,5,5,4,-2,-3
O=C(C1CCCO1)N1CCN(Cc2c(O)ccc3ccccc23)CC1 (stereo not given),23*,-7,2,3,1,1
Cc1ccc(NC(=O)C2CC3CCC2C3)c(C)c1 (stereo not given),4,x,x,1,-7,x
COc1ccc(S[C@]2(C(=O)N3CCN(c4ncccn4)CC3)CC(=O)N(C(=O)c3ccccc3)[C@@H]2c2ccc(OC)cc2)cc1,24*,x,x,-3,-1,x
O=C(NC1CCCCN(Cc2cccc(Cl)c2)C1=O)c1ccccc1 (stereo not given),2,x,x,1,2,x
Cc1nc(N2CCCCC2C)c2nnn(Cc3ccccc3)c2n1 (stereo not given),-4,x,x,-3,0,x
CCc1c(O)nc(SCC(=O)Nc2ccccc2)n(-c2ccccc2)c1=O,18,0,5,3,-5,6
O=c1oc2ccccc2n1CSc1nc2ccccc2s1,1,5,-19,0,0,2
CCOC(=O)c1c(-c2ccccc2)csc1NC(=O)CCN1C(=O)c2ccccc2C1=O,-3,3,-3,4,0,3
C/C(=N\N=C1\NC(=O)CC(C(=O)O)S1)c1ccc(F)cc1 (stereo not given),-1,2,1,-4,-3,2
SMILES,PRMT1 FP inh,TCR CD3 inh,HTRA1 inh,SIAE primary,mABHD4 FP,PAD4 FP inh
CCCCn1c(N)c(N(CCC(C)C)C(=O)c2cc(-c3ccco3)nc3ccccc23)c(=O)[nH]c1=O,22*,12,4,5,8,-5
COc1ccc(C(=O)N/C(=C/c2ccco2)C(=O)NCc2ccco2)cc1,25*,-6,-2,3,1,0
COc1ccc(C)cc1Nc1n[n+](C)c(-c2ccc(O)cc2O)s1,1,6,3,3,8,-3
O=C(CNc1ccc2ccccc2c1)N/N=C/c1ccncc1,22*,-9,3,5,10,-4
CCCc1c(C)[nH]c2ccc(C(=O)O)cc2c1=S,15,27*,-47,-8,-18,x
CC1CCCN(c2cccc3c2S(=O)(=O)N(Cc2cccc(F)c2)[C@@H](C)[C@H](c2ccccc2)O3)C1 (stereo not given in full),-2,-5,x,4,4,x
C=C1C(=O)[C@]23C[C@H]1CC[C@H]2[C@]1(C)[C@@H](OC(C)=O)CC[C@@](C)(C(=O)OC)[C@H]1C[C@@H]3OC(C)=O,7,4,x,8,4,x
CN(C)C=Nc1ccc(Cn2cnc3nc4ccc(Cl)cc4cc3c2=O)cc1,-2,x,x,1,-1,x
O=C(CSc1ccc(-c2ccco2)nn1)N1CCCC1,11,2,4,-8,1,-3
CC(=O)Nc1ccc(-n2c(C)ccc2-c2ccccc2)cc1,23*,-5,-1,8,-7,5
Cc1cc(-n2c(C)cc(C(=O)CSc3ccc4c(c3)OCCO4)c2C)no1,22*,-5,-18,-2,-12,3
CC1CCN(c2c(NCc3ccc(C(=O)N(C)C4CCCCC4)cc3)c(=O)c2=O)CC1,-5,6,-4,1,-1,-3
COC(=O)[C@]12C[C@H](CC(=O)N3CCSCC3)C(=O)N(CCC3=CCCCC3)C1=C[C@H](C(C)(C)C)O[C@@H]2C,-2,4,x,1,-9,x
O=C1C2CC=C(Cl)CC2C(=O)N1CCc1ccccc1 (stereo not given),24*,4,26,6,16,-2
CCCC[C@H](CCCc1ccc(F)cc1)CCC(=O)N(c1ccccc1)c1ccccc1,0,x,x,4,-8,x
CCCCOc1ccc(-c2c(C(=O)Nc3ccccc3)c(C)[nH]c(=S)c2C#N)cc1,23*,-5,-18,-7,-13,-8
COc1cc(OC)cc(-c2c(-c3cccs3)c3cc(Br)ccc3n2C)c1,25*,1,-5,-7,7,-5
O=Cc1ccc(-c2nc3ccccc3s2)o1,3,8,-17,-6,-6,1
Cc1cc(C(=O)NCc2ccco2)on1,24*,-7,6,-5,0,1
COc1ccc(N2C(=O)CC(NCC#N)C2=O)cc1 (stereo not given),12,3,4,8,0,0
